Reference: ChEMBL document CHEMBL1156910, “Binding of curcumin and its long chain derivatives to the activator binding domain of novel protein kinase C” (Bioorg Med Chem, 2010)

How the values were obtained:
[1] = target: T1, Protein kinase C epsilon type (Homo sapiens, UniProt Q02156); assay: Binding affinity to GST-tagged PKCepsilon expressed in Escherichia coli BL21(DE3) by fluorescence quenching
T1 sequence (Q02156 whole entry): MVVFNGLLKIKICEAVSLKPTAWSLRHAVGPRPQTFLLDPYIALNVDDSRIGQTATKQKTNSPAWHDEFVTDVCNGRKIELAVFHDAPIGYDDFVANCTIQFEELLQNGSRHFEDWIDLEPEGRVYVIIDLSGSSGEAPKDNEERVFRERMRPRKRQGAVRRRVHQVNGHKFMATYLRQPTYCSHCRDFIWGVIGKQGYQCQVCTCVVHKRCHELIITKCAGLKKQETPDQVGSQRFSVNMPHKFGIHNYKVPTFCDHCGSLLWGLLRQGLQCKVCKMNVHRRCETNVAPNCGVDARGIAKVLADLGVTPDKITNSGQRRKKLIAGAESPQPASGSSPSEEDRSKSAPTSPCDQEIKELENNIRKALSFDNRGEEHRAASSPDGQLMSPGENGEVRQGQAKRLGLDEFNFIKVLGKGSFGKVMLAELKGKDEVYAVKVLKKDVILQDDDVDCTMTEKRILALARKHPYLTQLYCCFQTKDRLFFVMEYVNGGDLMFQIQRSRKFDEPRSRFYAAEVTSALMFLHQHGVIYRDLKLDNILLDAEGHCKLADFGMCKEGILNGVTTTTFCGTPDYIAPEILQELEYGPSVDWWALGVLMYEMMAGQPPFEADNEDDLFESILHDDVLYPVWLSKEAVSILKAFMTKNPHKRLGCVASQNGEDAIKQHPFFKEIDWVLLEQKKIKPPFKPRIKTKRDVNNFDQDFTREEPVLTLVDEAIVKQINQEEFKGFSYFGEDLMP
Method in brief: (§1)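 Isolated C1B subdomain made in E. coli as GST fusion, purified on glutathione-Sepharose, GST removed by thrombin, then ammonium sulfate precipitation and Superdex 75 gel filtration. Excitation 280 nm, intrinsic emission at 350 nm as (F0-F)/F, Hill fit gives EC50.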

[2] = target: Protein kinase C delta type (Homo sapiens, UniProt Q05655); assay: Binding affinity to GST-tagged PKCdelta expressed in Escherichia coli BL21(DE3) by fluorescence quenching; method in brief: as §1
Sequence of Protein kinase C delta type (Q05655 whole entry): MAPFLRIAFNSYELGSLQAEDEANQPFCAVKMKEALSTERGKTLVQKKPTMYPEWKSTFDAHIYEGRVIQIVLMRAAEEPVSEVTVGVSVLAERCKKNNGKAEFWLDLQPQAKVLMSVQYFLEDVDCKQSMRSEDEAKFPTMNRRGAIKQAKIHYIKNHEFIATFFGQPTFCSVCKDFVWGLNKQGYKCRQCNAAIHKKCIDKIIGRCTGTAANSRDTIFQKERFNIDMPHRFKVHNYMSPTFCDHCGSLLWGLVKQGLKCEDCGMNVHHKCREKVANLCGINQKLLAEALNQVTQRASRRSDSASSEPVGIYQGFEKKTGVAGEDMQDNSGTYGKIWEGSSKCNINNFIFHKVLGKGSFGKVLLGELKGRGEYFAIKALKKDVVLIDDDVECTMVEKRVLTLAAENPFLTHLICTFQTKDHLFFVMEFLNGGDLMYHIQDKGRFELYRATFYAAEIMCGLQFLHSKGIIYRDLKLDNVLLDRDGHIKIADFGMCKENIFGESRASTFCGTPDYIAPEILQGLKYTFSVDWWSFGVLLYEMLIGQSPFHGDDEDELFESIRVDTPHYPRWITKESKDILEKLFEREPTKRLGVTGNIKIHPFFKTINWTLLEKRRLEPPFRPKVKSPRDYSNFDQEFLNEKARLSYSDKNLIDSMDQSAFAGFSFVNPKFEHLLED

[3] = target: Protein kinase C theta type (Homo sapiens, UniProt Q04759); assay: Binding affinity to GST-tagged PKCtheta expressed in Escherichia coli BL21(DE3) by fluorescence quenching; method in brief: as §1
Sequence of Protein kinase C theta type (Q04759 whole entry): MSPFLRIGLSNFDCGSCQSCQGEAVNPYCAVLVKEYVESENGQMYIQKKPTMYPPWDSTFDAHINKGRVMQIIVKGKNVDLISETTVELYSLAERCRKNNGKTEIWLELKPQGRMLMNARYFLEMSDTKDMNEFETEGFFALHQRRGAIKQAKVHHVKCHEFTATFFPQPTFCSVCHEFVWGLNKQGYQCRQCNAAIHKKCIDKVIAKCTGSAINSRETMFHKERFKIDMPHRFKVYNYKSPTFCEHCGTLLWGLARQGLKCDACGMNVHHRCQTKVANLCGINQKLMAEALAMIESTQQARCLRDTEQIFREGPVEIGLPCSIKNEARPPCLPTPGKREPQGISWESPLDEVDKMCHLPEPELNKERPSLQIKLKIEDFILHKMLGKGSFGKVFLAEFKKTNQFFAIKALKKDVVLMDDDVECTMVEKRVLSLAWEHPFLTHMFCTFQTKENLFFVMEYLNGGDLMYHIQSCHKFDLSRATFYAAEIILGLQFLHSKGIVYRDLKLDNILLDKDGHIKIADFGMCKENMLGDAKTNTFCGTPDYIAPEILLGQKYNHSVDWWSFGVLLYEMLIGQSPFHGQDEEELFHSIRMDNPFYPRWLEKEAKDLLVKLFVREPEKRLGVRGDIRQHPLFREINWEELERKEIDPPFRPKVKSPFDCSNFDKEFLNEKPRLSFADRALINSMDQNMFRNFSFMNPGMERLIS

Row | Compound | EC50 [1] | EC50 [2] | EC50 [3]
1 | O=C(/C=C(O)/C=C/c1ccc(O)c(O)c1)/C=C/c1ccc(O)c(O)c1 | 11.1 µM | 12.5 µM | 6.57 µM
2 | CCCCCCCC/C=C\CCCCCCCC(=O)OC[C@H](CO)OC(=O)CCCCCCC/C=C\CCCCCCCC | 14.3 µM | 7.49 µM | 8.67 µM
3 | CCCCCCCCCCCCCCCCOc1ccc(/C=C/C(O)=C/C(=O)/C=C/c2ccc(O)c(OC)c2)cc1OC | 10.6 µM | 8.98 µM | 5.95 µM
4 | CCCCCCCCOc1ccc(/C=C/C(O)=C/C(=O)/C=C/c2ccc(O)c(OC)c2)cc1OC | 9.79 µM | 8.69 µM | 4 µM
5 | CCCCCCCCCCCCCC(=O)O[C@@H]1[C@@H](C)[C@@]2(O)[C@@H](C=C(CO)C[C@]3(O)C(=O)C(C)=C[C@@H]23)[C@@H]2C(C)(C)[C@]12OC(C)=O [PHORBOL MYRISTATE ACETATE] | 5.56 µM | 5.17 µM | 3.19 µM
6 | COc1cc(/C=C/C(=O)CC(=O)/C=C/c2ccc(O)c(OC)c2)ccc1O [CURCUMIN] | 8.81 µM | 10.7 µM | 11.1 µM
7 | CCCCCCCC(=O)OC[C@H](CO)OC(=O)CCCCCCC |  |  | 5.24 µM
